This passage reports viability, differential viability (reversal) and inhibition results from PubChem BioAssay.

Activity calls are given as the source filed them.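 Rule for the calls, unless noted: active = viability loss from added drug above about 55%, and viability with drug at most 40%, in both replicates (limit read from the data, passing the limit was not always enough); inconclusive = both conditions met in only one replicate; inactive = neither replicate meets both conditions.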

A short description of assay [1]: reduced viability of SK-BR-3 breast cancer cells – cell-based, 24 h, human, pilot screen (AID 572;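 active = viability at or below 10% of carrier control in both of two separate runs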;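 note: compound exposure lasted between 18 and 24 h rather than exactly 24 h; 100% = carrier-treated control wells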). The following applies: SK-BR-3 viability, CellTiter-Glo luminescence, at 10 µM, stronger effect = lower value. On the technique in general: Cellular ATP, detected with luciferase, serves as a proxy for viable cell number.
Assay [2] in a line: HUVEC growth inhibition – cell-based, human, primary screen (AID 575;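 active = viability at or below 30% in both replicate assays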;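 note: 100% = median of untreated cell wells with 0.1% DMSO on each plate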). The following applies: HUVEC proliferation, CellTiter-Glo luminescence, 72 h; at 10 µM; stronger effect = lower value. The procedure, abridged:
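Test system: HUVEC primary cells. Quantity: 1250 endothelial cells in each well. Dosing: single-point 10 µM, DMSO 0.1% final. Incubation: 72 h treatment at 37 °C. Measured by: CTG luminescence. Control set: DMSO cell controls and MePR drug controls. Plate: collagen-coated 384-well format.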

The nature of assay [3]: H69AR cell proliferation blockers – human, duplicate replicates, primary screen (AID 580;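 active = viability at or under a set limit in both replicates, limit being median viability minus 3 SD, cut at about 48% in these data, passing the limit was not always enough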;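 note: 100% = mean luminescence of untreated wells and 0% = no signal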). The following applies: H69AR lung tumor cells viability, ATP luminescence, 72 h; at 10 µM; stronger effect = lower value.
Assay [4] can be described thus: MRP1 drug-resistance reversers in H69AR cells – cell-based, doxorubicin co-treatment, pilot screen (AID 601). The following applies: CellTiter-Glo, 72 h, at 10 µM; for differential viability (reversal): stronger effect = higher value.
Assay [5] can be described thus: yeast transport mutant growth inhibition pilot in 384-well plates, post-Golgi transport modulator project (AID 636; in the data active = inhibition above about 31%). The following applies: absorbance 615 nm, about 18 h, stronger effect = higher value.
A short description of assay [6]: growth suppression of yeast trafficking mutant, preliminary HTS, modulators of trafficking downstream of Golgi apparatus project, 1536-format plate, OD 615 nm (AID 637; in the data active = inhibition above about 30%). As to conditions: yeast transport mutant growth, absorbance 615 nm, 18 h; stronger effect = higher value.
Where [7] appears, read: H69AR cells + 2 uM doxorubicin, measured here: viability with 2 uM doxorubicin, stronger effect = lower value.
Where [8] appears, read: H69AR cells, compound alone cytotoxicity.

Consider `Nc1ncnc2nc(Sc3ccc(Cl)cc3)[nH]c12`, for which the viability – broadly, a read-out of living cells in per cent, often relative to untreated cells – is 99% (inactive) in assay [1]; 96.1% (inactive) in assay [2]; 98.6% (inactive) in assay [3]; 91.1% in assay [4] (setting [7]); 98.6% in assay [4] (setting [8]). In addition, the differential viability (reversal) in assay [4] (H69AR cells + 2 uM doxorubicin) was 7.52% (inactive). Further, the values for the inhibition in assay [5] and in assay [6] were 0.52% (inactive) and 4.59% (inactive), respectively.
Consider `Cc1csc(NC(=O)C2CCCO2)n1` (stereo unspecified), for which the viability in assay [1] is 87% (inactive); in assay [2] it was 86.9% (inactive); in assay [3], 91.4% (inactive); in assay [4] (setting [7]), 81.4%; in assay [4] (setting [8]), 91.4%. For the same compound, in assay [4] (H69AR cells + 2 uM doxorubicin), the differential viability (reversal) is 9.97% (inactive). Besides, the values for the inhibition in assay [5] and in assay [6] were -4.16% (inactive) and 10.3% (inactive), respectively.
Consider `CCSc1nc(N)c(C#N)c(-c2ccccc2Cl)c1C#N`, for which the viability in assay [1] was 105% (inactive); in assay [2], 96.1% (inactive); in assay [3] it was 75.9% (inactive); in assay [4] (setting [7]) it was 78.9%; in assay [4] (setting [8]), 75.9%. Besides, the differential viability (reversal) in assay [4] (H69AR cells + 2 uM doxorubicin) was -3% (inactive). The inhibition (usually the drop in the measured response relative to a control, in per cent) is 0.14% (inactive) in assay [5] and 0% (inactive) in assay [6].
As to `O=C(O)c1cccc(NC(=O)C23CC4CC(C2)CC(n2cnc(Cl)n2)(C4)C3)c1`, the viability was 122% (inactive) in assay [1]; 105% (inactive) in assay [2]; 96.9% (inactive) in assay [3]; 91.1% in assay [4] (setting [7]); 96.9% in assay [4] (setting [8]). Moreover, the differential viability (reversal) in assay [4] (H69AR cells + 2 uM doxorubicin) is 5.78% (inactive). The inhibition in assay [5] was -1.95% (inactive); in assay [6], 0.98% (inactive).
On to `Cc1ccc(-c2nn[nH]n2)cc1`, for which the viability is 109% (inactive) in assay [1]; 112% (inactive) in assay [2]; 107% (inactive) in assay [3]; 111% in assay [4] (setting [7]); 107% in assay [4] (setting [8]). Further, in assay [4] (H69AR cells + 2 uM doxorubicin), the differential viability (reversal) is -4.72% (inactive). Besides, the figures for the inhibition in assay [5] and in assay [6] were -4.79% (inactive) and 2.18% (inactive), respectively.
For the compound `CC1CC(C)CN(CC(=O)Nc2ccc(S(N)(=O)=O)cc2)C1` (stereo unspecified), the viability in assay [1] is 96% (inactive); in assay [2], 96.9% (inactive); in assay [3], 84.9% (inactive); in assay [4] (setting [7]), 82.8%; in assay [4] (setting [8]), 84.9%. The differential viability (reversal) in assay [4] (H69AR cells + 2 uM doxorubicin) is 2.1% (inactive). For the same compound, the inhibition is 3.29% (inactive) in assay [5] and -2.58% (inactive) in assay [6].
Turning to `O=C(CCn1c(=O)c2ccccc2n(CC(=O)NCCC2=CCCCC2)c1=O)NCc1ccco1`, the viability is 99% (inactive) in assay [1]; 90.9% (inactive) in assay [2]; 92.2% (inactive) in assay [3]; 87% in assay [4] (setting [7]); 92.2% in assay [4] (setting [8]). Moreover, the differential viability (reversal) in assay [4] (H69AR cells + 2 uM doxorubicin) was 5.12% (inactive). Also, the inhibition in assay [5] was -5.06% (inactive); in assay [6] it was -2.79% (inactive).
For `Cc1cc(C)c2nc(C(F)(F)F)nc(NCCCN3CCCC3=O)c2c1`, the viability in assay [1] is 113% (inactive); in assay [2], 51.4% (inactive); in assay [3], 83.7% (inactive); in assay [4] (setting [7]), 92.7%; in assay [4] (setting [8]), 83.7%. Further, the differential viability (reversal) in assay [4] (H69AR cells + 2 uM doxorubicin) is -9.04% (inactive). The inhibition in assay [5] was -4.38% (inactive); in assay [6], 0.65% (inactive).
`COC(=O)c1ccccc1NC(=O)c1cnc2sccn2c1=O`: the viability was 110% (inactive) in assay [1]; 87.9% (inactive) in assay [2]; 104% (inactive) in assay [3]; 95.5% in assay [4] (setting [7]); 104% in assay [4] (setting [8]). Also, the differential viability (reversal) in assay [4] (H69AR cells + 2 uM doxorubicin) is 8.43% (inactive). Further, the inhibition in assay [5] is -3.6% (inactive); in assay [6], -0.91% (inactive).
With `CCCN(CCC)C(=O)CC(c1ccc(F)cc1)c1ccco1` (stereo unspecified), the viability in assay [1] was 71% (inactive); in assay [2], 80.7% (inactive); in assay [3], 80.8% (inactive); in assay [4] (setting [7]), 86.8%; in assay [4] (setting [8]), 80.8%. Moreover, the differential viability (reversal) in assay [4] (H69AR cells + 2 uM doxorubicin) is -6.06% (inactive). For the same compound, the inhibition in assay [5] was -5.48% (inactive); in assay [6], -0.91% (inactive).
In the case of `CC(CN(C)Cc1ccccc1)OC(=O)c1ccc2c(c1)OCCO2` (stereo unspecified), the viability in assay [1] is 93% (inactive); in assay [2] it was 85.3% (inactive); in assay [3], 94.1% (inactive); in assay [4] (setting [7]) it was 88.8%; in assay [4] (setting [8]), 94.1%. Further, the differential viability (reversal) in assay [4] (H69AR cells + 2 uM doxorubicin) was 5.22% (inactive). Moreover, the inhibition in assay [5] was -7.67% (inactive); in assay [6] it was 1.29% (inactive).
Take `COc1ccccc1-c1nc2n(n1)C(c1ccc(Cl)cc1)C(C(N)=O)=C(C)N2` (stereo unspecified): the viability in assay [1] was 126% (inactive); in assay [2] it was 89.8% (inactive); in assay [3] it was 83.5% (inactive); in assay [4] (setting [7]), 87.9%; in assay [4] (setting [8]), 83.5%. Besides, the differential viability (reversal) in assay [4] (H69AR cells + 2 uM doxorubicin) was -4.36% (inactive). In addition, the inhibition in assay [5] was -0.91% (inactive); in assay [6], -3.61% (inactive).
For `NC(=O)C1CCN(C(=S)c2cccs2)CC1`, the viability is 77% (inactive) in assay [1]; 102% (inactive) in assay [2]; 96.1% (inactive) in assay [3]; 84.7% in assay [4] (setting [7]); 96.1% in assay [4] (setting [8]). Further, in assay [4] (H69AR cells + 2 uM doxorubicin), the differential viability (reversal) is 11.5% (inactive). Also, the results for the inhibition in assay [5] and in assay [6] were -8.49% (inactive) and 3.39% (inactive), respectively.
In the case of `O=C(CN1CCN(c2nc(-c3ccc(F)cc3)cs2)CC1)NCc1ccc2c(c1)OCO2`, the viability is 175% (inactive) in assay [1]; 69% (inactive) in assay [2]; 91.2% (inactive) in assay [3]; 75.2% in assay [4] (setting [7]); 91.2% in assay [4] (setting [8]). For the same compound, the differential viability (reversal) in assay [4] (H69AR cells + 2 uM doxorubicin) is 15.9% (inactive). Moreover, the inhibition was -6.49% (inactive) in assay [5] and 13.5% (inactive) in assay [6].
Consider `CCN(CCCNC(=O)COc1cc(=O)n(CC)c2ccccc12)c1ccccc1`, for which the viability was 86% (inactive) in assay [1]; 56.9% (inactive) in assay [2]; 74.7% (inactive) in assay [3]; 68.9% in assay [4] (setting [7]); 74.7% in assay [4] (setting [8]). The differential viability (reversal) in assay [4] (H69AR cells + 2 uM doxorubicin) was 5.79% (inactive). The inhibition was -5.32% (inactive) in assay [5] and -4.75% (inactive) in assay [6].
Regarding `CCN(CC)CCNC(=O)c1ccc(NC(C)=O)cc1`, the viability was 136% (inactive) in assay [1]; 96.6% (inactive) in assay [2]; 94.8% (inactive) in assay [3]; 102% in assay [4] (setting [7]); 94.8% in assay [4] (setting [8]). The differential viability (reversal) in assay [4] (H69AR cells + 2 uM doxorubicin) was -6.82% (inactive). The inhibition is -1.69% (inactive) in assay [5] and 3.5% (inactive) in assay [6].
For the compound `Cc1cccc(C(=O)O)c1NC(=O)c1ccc(F)cc1`, the viability in assay [1] was 109% (inactive); in assay [2], 107% (inactive); in assay [3] it was 104% (inactive); in assay [4] (setting [7]) it was 100%; in assay [4] (setting [8]), 104%. Besides, in assay [4] (H69AR cells + 2 uM doxorubicin), the differential viability (reversal) is 3.75% (inactive). In addition, the inhibition is 0.27% (inactive) in assay [5] and -1.09% (inactive) in assay [6].
